# From PubChem BioAssay
# The list is not random: actives were taken first. Their share in the collection is about 4.1%.
# TbMetRS inhib = Trypanosoma brucei MetRS inhibition | inhibition, % at 11.9 µM | 360,000 compounds, 0.4% hits | purified T. brucei MetRS, ATP depletion, Kinase-Glo luminescence;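 active means inhibition above a per-plate cutoff of the control wells' mean inhibition plus 3 SD, cut at about 5.5% in these data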;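 further: 0% = DMSO wells median and 100% = median of wells with control inhibitor compound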
#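 technique = Kinase-Glo luminescence, ATP depletion format | system = purified MetRS (methionyl-tRNA synthetase) enzyme from Trypanosoma brucei | timing = 15 min preincubation, 2 h reaction, all 25 °C | evaluation = percent inhibition versus plate control medians | dosing = single dose, 11.9 µM final nominal, 0.9% final DMSO | also added = substrates ATP, L-methionine and bulk Escherichia coli tRNA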
# SMARCA2 act = activators of SMARCA2 function | MG213 cells, MMTV-luciferase reporter, dexamethasone, overnight | activation, % at 9.1 µM | 370,000 compounds, 1% hits | AID 652017; in the data active means activation above about 7.8%;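 further: 0% = vehicle wells and 100% = reference activator wells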
# AHR activator = activates the human aryl hydrocarbon receptor; P35869; AHR-responsive luciferase reporter cells, luminescence; activation, % at 5 µM; 320,000 compounds, 2.5% hits; AID 2796; in the data active means activation above about 47%;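 further: 0% = vehicle wells and 100% = reference agonist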
# TAG inh = reduces triacylglycerol accumulation in H9c2 cells; Nile Red lipid (TAG) fluorescence; cells loaded with 200 µM oleic acid; AID 651582; 230,000 compounds, 0.66% hits; inhibition, % at 12.5 µM;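 active means pattern-corrected inhibition of lipid staining of at least 50% with the nuclear-stain viability signal not falling by more than 50%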;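 further: 0% = DMSO wells and 100% = triacsin C control wells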
# Efflux pump inh = blocks antifungal efflux pumps in multiplex yeast assay | S. cerevisiae Candida pump triplex, Nile Red efflux | 330,000 compounds, 0.44% hits | AID 485275 | inhibition, % at 10 µM;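 active means plate passing quality check with inhibition over a set limit, or well fluorescence over plate mean plus 4 SD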;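 further: Nile Red retained in pooled yeast measured as flow cytometry median fluorescence; 0% = buffer negative control and 100% = Enniatin B positive control; higher means more Nile Red kept so more efflux inhibition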
# Cmpd fluor yeast = compound fluorescence in yeast efflux pump counter-screen. shares compounds with Efflux pump inh. S. cerevisiae AD/pABC3, flow cytometry. fluorescence ratio to DMSO, % at 10 µM. 1,700 compounds, 4% hits;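 active means fluorescence ratio to DMSO above its plate's cutoff, the plate mean ratio plus 5 SD, cut at about 210% in these data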;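 further: unstained yeast with no Nile Red so the signal is compound autofluorescence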
# Mdr1 pump inh = inhibitors of Candida albicans Mdr1 efflux pump. shares compounds with Efflux pump inh. S. cerevisiae AD/CaMDR1, Nile Red efflux, flow cytometry. inhibition, % at 10 µM. 1,700 compounds, 1% hits; in the data active means inhibition above about 26%;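 further: 0% = DMSO vehicle and 100% = reference inhibitor; higher means more Nile Red retained so more efflux inhibition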
# Cdr2 pump inh = inhibitors of Candida albicans Cdr2 efflux pump; shares compounds with Efflux pump inh; S. cerevisiae AD/CaCDR2, Nile Red retention, flow cytometry; Nile Red retention ratio vs DMSO, % at 10 µM; 1,700 compounds, 4% hits; AID 588520; in the data active means Nile Red retention ratio vs DMSO above about 190%;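 further: higher ratio means more blocking of Cdr2 efflux of the dye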
# Cdr1 pump inh = blocks the Candida albicans Cdr1 efflux pump in yeast; shares compounds with Efflux pump inh; S. cerevisiae AD/CaCDR1, Nile Red efflux, flow cytometry; inhibition, % at 10 µM; 1,700 compounds, 1% hits; AID 588522;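 active means inhibition above the screen-wide mean plus twice its standard deviation, cut at about 32% in these data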
# * = called active by the depositor; nt = not tested or not shown; + = active, no number.
SMILES,TbMetRS inhib,SMARCA2 act,AHR activator,TAG inh,Efflux pump inh,Cmpd fluor yeast,Mdr1 pump inh,Cdr2 pump inh,Cdr1 pump inh
O=C(NC1CCCCC1)c1cc2ccccc2cc1O,-0.8,4.2,6.7,10.9,1.1*,98.6,0.2,107.8,0.2
c1ccc(OCc2nnc(SCc3nc4ccccc4[nH]3)n2-c2ccccc2)cc1,nt,-4.8,nt,nt,nt,nt,nt,nt,nt
CNS(=O)(=O)c1ccc(C(=O)NCC(=O)NCC2COc3ccccc3O2)cc1 (stereo unspecified),-0.2,1.3,2.9,4.8,0.6*,104.7,0.0,95.4,0.0
CCOc1ccccc1NC(=O)CN(c1ccc(OC)cc1)S(=O)(=O)c1c(C)noc1C,-1.0,-2.4,8.1,nt,-0.2,nt,nt,nt,nt
COc1ccccc1C1CCN(Cc2c(C)[nH]c3ccccc23)CC1,0.4,-1.6,2.0,24.5,0.9*,107.8,0.0,95.6,-0.1
CC(C)NC(=O)COc1ccc(S(=O)(=O)N2CCOCC2)cc1,-0.4,-2.5,0.1,-0.6,-0.1,nt,nt,nt,nt
COc1ccccc1-c1sc2ccccc2c1-c1ccc(OCCN2CCCCC2)cc1,-1.4,nt,nt,20.7,40.2*,112.7,-0.2,95.6,0.1
O=C(NCCCN1CCOCC1)Nc1ccc(Cc2ccc(NC(=O)NCCCN3CCOCC3)cc2)cc1,-0.2,-3.2,-0.9,nt,6.8*,97.2,-0.2,101.7,-0.1
S=C(NCCCN1CCOCC1)N1CCN(c2nc(-c3ccc(Cl)cc3)cs2)CC1,0.1,-7.4,-0.8,nt,0.1,nt,nt,nt,nt
O=C(O)c1cccc(Nc2ccncc2[N+](=O)[O-])c1,-0.4,-2.7,-1.2,nt,1.2*,95.3,-0.3,112.0,-0.4
COc1cc(/C=C/C(=O)c2ccc([N+](=O)[O-])o2)ccc1O,-0.1,1.8,4.0,115.6,0.8*,188.0,0.2,161.1,0.3
COc1ccc(CNCCC(c2ccc(F)cc2)c2ccc(OC)cc2)cc1 (stereo unspecified),0.4,0.3,2.8,nt,10.2*,96.2,-0.1,109.4,0.0
COc1cc2c(cc1OC)C(c1cc(OC)c(OC)c(OC)c1)NCC2 (stereo unspecified),-0.1,-0.6,-2.2,-0.1,0.6*,101.8,-0.4,93.0,-0.3
Cc1ccc(CSc2nnc(-c3cc(-c4ccc(F)cc4)n[nH]3)n2N)cc1,nt,-6.2,nt,nt,nt,nt,nt,nt,nt
Cc1cc(=O)[nH]c(SCc2nnc(-c3ccccc3)o2)n1,-0.3,2.0,-0.3,-0.3,0.1,nt,nt,nt,nt
Cc1ccccc1-c1ccc2c(c1)[C@@H]1C[C@H](N(C)S(=O)(=O)c3ccc(Cl)cc3)[C@H]([C@H](C)O)CN1CC2,nt,-5.7,nt,nt,nt,nt,nt,nt,nt
COc1cccc(-c2sc3ccc(OC)cc3c2-c2ccc(OCCN3CCCC3)cc2)c1,-0.9,nt,nt,18.4,73.4*,95.0,-0.3,+,0.0
COC(=O)[C@]12C[C@H](CC(=O)NCC3CCCCC3)C(=O)N(CCC3=CCCCC3)C1=C[C@H](C(C)C)O[C@@H]2C1CC1,nt,0.0,nt,nt,nt,nt,nt,nt,nt
COC(=O)[C@]12C[C@H](CC(=O)N3CCC(c4ccccc4)CC3)C(=O)N(Cc3ccc(Cl)cc3Cl)C1=C[C@H](C1CCCC1)O[C@@H]2C,nt,-1.9,nt,nt,nt,nt,nt,nt,nt
CCCCn1c(NC(C)=O)c(C#N)c2nc3ccccc3nc21,-0.3,-0.3,40.3,3.3,0.0,nt,nt,nt,nt
CCOC(=O)N1CCN(C(=O)C[C@H]2C[C@@]3(C(=O)OC)C(=C[C@H](C4CCCC4)O[C@@H]3C)N(Cc3ccco3)C2=O)CC1,nt,-3.1,nt,nt,nt,nt,nt,nt,nt
COC(=O)C(Cc1ccccc1)NC(=O)CCNC(=O)c1ccco1 (stereo unspecified),-0.3,0.0,4.3,nt,0.8*,90.8,0.1,84.8,-0.1
CC(=O)Nc1ccc(Oc2ccc([N+](=O)[O-])cc2Cl)cc1,1.3,-1.4,0.2,-13.9,0.0,nt,nt,nt,nt
O=C(NC(=S)Nc1ccc2[nH]c(=O)[nH]c2c1)c1cncc(Br)c1,0.3,0.1,17.4,-12.6,0.8*,103.4,-0.3,101.5,-0.1
Nc1nc2c(F)cccc2s1,-0.4,2.2,4.9,nt,2.2*,99.0,-0.2,105.1,0.0
